Sampled rows, rich in hits. Any-hit rate of the full collection: about 0.29%.
PKA-R2B activ: activators of human PKA-R2B complex; 0.079% of 340,000 active; AID 504700; activation, % at 11.4 µM; PKA-R2B holoenzyme dissociation, Cy5-IP20 fluorescence polarization; R2B truncated from residue 108, S112A mutant; 0% DMSO only, 100% 113 µM cGMP; P22694+P31323;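 active = activation above a cutoff set at the mean over all compounds plus 3 SD, cut at about 18% in these data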;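 note: higher means more holoenzyme dissociation and a rise in polarization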
PKA-R1A act: activates the PKA-R1A holoenzyme complex | P00514+P68181 | PKA-R1A dissociation, Cy5-IP20 fluorescence polarization; scaled: DMSO 0%, 113 µM cGMP 100% | activation, % at 11.4 µM | 0.083% of 340,000 active;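 active = percent activation above the mean of all tested compounds plus 3 SD, cut at about 19% in these data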;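 note: higher means more PKAc released from R1A so a rise in polarization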
proCasp7 act: counter-screen: procaspase-7 (human) activation; recombinant procaspase-7, Ac-DEVD-pNA absorbance 405 nm; D23A/D198A/D206A triple mutant, cannot self-cleave; scale: DMSO 0, 5 µM enzyme 100; activation, % at 8.5 µM; 0.093% of 330,000 active; AID 463210;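 active = percent activation above the screen-wide mean plus 3 SD, cut at about 25% in these data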
Target sequence (P55210 whole entry D23A/D198A/D206A): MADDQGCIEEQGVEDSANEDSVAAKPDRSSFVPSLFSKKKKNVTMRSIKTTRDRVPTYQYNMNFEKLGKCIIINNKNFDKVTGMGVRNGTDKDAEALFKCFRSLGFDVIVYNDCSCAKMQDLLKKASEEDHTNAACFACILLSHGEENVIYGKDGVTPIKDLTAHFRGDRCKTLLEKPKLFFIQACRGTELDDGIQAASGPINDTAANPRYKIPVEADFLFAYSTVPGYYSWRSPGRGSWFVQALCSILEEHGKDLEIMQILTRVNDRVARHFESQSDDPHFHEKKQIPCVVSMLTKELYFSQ
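signal = Epi-absorbance of released pNA at 405 nm, two timepoints | assay system = Uncleavable procaspase-7 mutant enzyme | reagent = Ac-DEVD-pNA substrate, 400 µM as added | times = 1 h enzyme–compound preincubation and 2 h substrate reaction, both 25 °C | benchmarks = low DMSO alone, high DMSO plus 5 µM PC-7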
procasp3 activ: activators of human procaspase-3; activation, % at 8.5 µM; AID 463141; recombinant procaspase-3 D3A, Ac-DEVD-pNA absorbance 405 nm; 0.11% of 330,000 active;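 active = activation above the mean of all tested compounds plus 3 SD, cut at about 21% in these data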;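 note: 0% = DMSO alone and 100% = DMSO wells spiked with extra 5 µM PC-3 D3A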
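Test system: Procaspase-3 D3A mutant; medium: Zinc-free HEPES/NaCl buffer with 0.01% Triton X-100 at pH 7.4; reagent: DEVD-pNA substrate; doses: one concentration, 8.5 µM nominal, 0.8% DMSO; times: 1 h preincubation plus 2 h reaction at 25 °C; signal: Epi-absorbance at 405 nm of released p-nitroaniline, 0 and 120 min; replicates: singlicate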
R2B FP artifact: FP assay interference, PKA-R2B counter-screen; activation, % at 11.4 µM; shares compounds with PKA-R2B activ; FP artifact counterscreen, fluorescence polarization; 6% of 270 active; in the data active = activation above about 20%;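 note: Cy5 labelled IP20 peptide probe with compound but no PKA protein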
PKA-R2B confirm: confirmation of human PKA-R2B complex activators; activation, % at 11.4 µM; fluorescence polarization, activation; 9% of 270 active; shares compounds with PKA-R2B activ; in the data active = activation above about 19%
* marks the source's active call; other numbers are inactive results; / = not tested or not shown.

SMILES | PKA-R2B activ | PKA-R1A act | proCasp7 act | procasp3 activ | R2B FP artifact | PKA-R2B confirm
Cc1nc(C)c(C(=O)N(c2ccc(F)cc2)C(C(=O)NCC2CCCO2)c2ccccc2)s1 (stereo not given) | 20.1* | -4.5 | -7.4 | -5.4 | -1.1 | -3.9
Cc1ccc(C(=O)Nc2ccccc2C(=O)N2CCOCC2)cc1[N+](=O)[O-] | 19.6* | 5.0 | -0.3 | -5.3 | 0.0 | 4.4
CN(C)S(=O)(=O)c1cccc(NC(=O)CSc2nc3ccccc3[nH]2)c1 | 0.2 | 10.3 | 7.1 | 11.2 | / | /
COc1ccccc1[C@H]1C(c2cccc(Cl)c2)=NN(c2ccccc2)[C@@H]1CO | -4.8 | 0.6 | -19.4 | 17.4 | / | /
CCOc1ccc(CC(=O)NCc2cn3c(C)csc3n2)cc1 | 21.8* | -2.3 | 10.6 | -0.6 | 0.2 | 3.9
CCOC(=O)c1c(C)[nH]c(C(=O)CN2C(=O)NC(C)(CC(C)C)C2=O)c1C (stereo not given) | -10.0 | -6.2 | 15.1 | 2.8 | / | /
COc1ccc(/C=C2\SC(=O)N(CC(=O)NNC(=O)c3ccccc3O)C2=O)cc1 | 20.1* | 15.1 | 11.7 | 8.0 | 12.8 | 20.8*
CCOP(=O)(OCC)/C(=N/OC(=O)c1ccccc1C)C(N)=O | -6.6 | 4.5 | -7.4 | 5.7 | / | /
CCc1cc2c(=O)n(CC(=O)NC3CCCCC3)cnc2s1 | 18.7* | 9.2 | 5.7 | -0.4 | -0.7 | 1.2
COc1cc(CC(=O)Nc2cccc(SC)c2)cc(OC)c1OC | -6.2 | 3.9 | 1.4 | 3.3 | / | /
Clc1ccc(C2[C@H]3CN(Cc4cccnc4)[C@H](c4ccccc4)C34CC2(c2ccccc2)C4)cn1 (stereo not given in full) | 2.7 | 5.3 | 0.1 | -5.9 | / | /
C=CCOC(=O)C1=C[C@H](C2CC2)[C@@H](CCCO)[C@H](OCC)O1 | -0.6 | 10.0 | 3.9 | 12.1 | / | /
COc1ccccc1-c1nc(-c2ccc(Br)o2)no1 | -0.6 | 11.6 | -1.5 | 3.9 | / | /
CC(C)Cn1c(=O)c(C(=O)NCc2ccccn2)c(O)c2ccccc21 | 20.9* | 2.5 | -4.7 | 2.8 | -1.3 | -3.7
CN(C)CCCn1cnc2c(c1=N)C(c1ccccc1)c1ccc3ccccc3c1O2 (stereo not given) | 21.7* | -4.3 | 6.6 | 10.1 | 2.1 | 2.4
Cc1cc(C)c2c(n1)nn1c(NCCN3CCOCC3)cc(C)nc21 | 18.4* | 10.8 | -0.7 | -4.9 | 1.7 | 0.1
COCc1cc(C)nc2sc(C(=O)Nc3ccccc3C)c(N)c12 | 6.6 | 2.7 | -3.1 | 0.4 | / | /
CCOc1ccccc1NC(=O)COc1coc(CN2CCCc3ccccc32)cc1=O | 4.7 | 4.0 | 1.1 | -4.5 | / | /
O=C1Nc2ccccc2/C1=C/c1cnc(-c2ccccc2)[nH]1 | 18.7* | -13.3 | -2.1 | -11.3 | 0.1 | 5.2
CC1CCN(C(=O)CSc2nc3c(c(=O)n2C)SCC3)CC1 | 24.2* | 10.3 | 7.5 | 4.4 | 5.2 | 0.4
O=C(NC1CC1)c1ccc(F)cc1Cl | 22.8* | 3.6 | 4.0 | -2.2 | 0.8 | 2.2
COCCNC(=O)c1cc(-c2ccc3c(c2)OCO3)on1 | 18.4* | 6.8 | -2.8 | 1.0 | -1.9 | 0.6
CCc1nnc2c(N(C)C)nc3ccccc3n12 | 4.0 | -7.8 | 2.3 | 8.7 | / | /
CC1CN(Cc2nnc(-c3ccccc3)o2)CC(C)O1 (stereo not given) | 22.3* | -3.5 | 2.3 | 3.0 | 4.5 | 2.2
CC(=O)Nc1ccc(S(=O)(=O)NNC(=O)COc2cc(C)ccc2C(C)C)cc1 | 20.4* | 6.7 | -2.9 | -12.7 | 3.0 | -0.5
COc1ccc(C2CC(c3cccc(Br)c3)=NN2c2ccc(S(N)(=O)=O)cc2)cc1 (stereo not given) | -5.0 | -4.9 | -42.0 | -4.0 | / | /
CC1CC(C)CN(C(=O)CNC(=O)c2sc3ccccc3c2Cl)C1 (stereo not given) | -2.1 | -21.2 | -1.8 | -5.4 | / | /
COC(=O)Cc1cc(=O)n2[nH]cnc2n1 | 18.7* | -0.9 | 1.1 | -2.6 | 2.6 | -1.9
O=C(CSc1nnc(-c2ccc(O)cc2)n1-c1ccccc1)CC(=O)Nc1ccccc1 | 0.4 | 0.0 | 1.9 | 6.6 | / | /
COc1ccccc1NC(=O)C1CCN(C(=O)C2CC(=O)N(c3ccc(C)cc3)C2)CC1 (stereo not given) | 19.7* | 5.3 | -1.2 | -1.4 | 5.8 | 4.5

Screens as filed in PubChem BioAssay.
